Measurements as given in ChEMBL document CHEMBL4017522, “Stilbene Boronic Acids Form a Covalent Bond with Human Transthyretin and Inhibit Its Aggregation” (J Med Chem, 2017).
Activity calls are given as the source filed them. The calls are words filed in the database; no cut-off is given here.

How the values were obtained:
Transthyretin [1] = target: T1, Transthyretin (Homo sapiens, UniProt P02766); assay: Inhibition of human wild type TTR expressed in Escherichia coli BL-21 assessed as fibril formation at 7.2 uM incubated for 30 mins measured after 96 hrs by light scattering method relative to control; set-up: scale not given: the % may be the effect or the level left
In short: (§1)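 Ligand (7.2 or 14.4 μM) preincubated 30 min with TTR tetramers (7.2 μM, wild-type or V30M), then diluted twofold into 50 mM sodium acetate, pH 4.4, 100 mM KCl. Turbidity read as A400 at 0 and 96 h, four replicates; percent fibril formation = ligand-well A400 gain over DMF vehicle-well gain ×100, standard deviations propagated.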

Transthyretin [2] = target: T1, Transthyretin; assay: Competitive binding affinity to human wild type TTR expressed in Escherichia coli BL-21 assessed as equilibrium dissociation constant of second site in presence of ANS by spectrofluorometer
[3] = system: Transthyretin (Homo sapiens), P02766 [V50M]; assay: Inhibition of human TTR V30M mutant expressed in Escherichia coli BL-21 assessed as fibril formation at 14.4 uM incubated for 30 mins measured after 96 hrs by light scattering method relative to control; set-up: scale not given: the % may be the effect or the level left
[4] = system: Transthyretin (Homo sapiens), P02766 [V50M]; assay: Inhibition of human TTR V30M mutant expressed in Escherichia coli BL-21 assessed as fibril formation at 7.2 uM incubated for 30 mins measured after 96 hrs by light scattering method relative to control; set-up: scale not given: the % may be the effect or the level left
Transthyretin [5] = target: T1, Transthyretin; assay: Inhibition human wild type TTR expressed in Escherichia coli BL-21 assessed as fibril formation at 14.4 uM incubated for 30 mins after 96 hrs by light scattering method relative to control; set-up: scale not given: the % may be the effect or the level left; in short: as §1
Transthyretin [6] = target: T1, Transthyretin; assay: Reversible binding affinity to human wild type TTR expressed in Escherichia coli BL-21 at 360 uM by mass spectrometry

| Structure (SMILES) | Activity (Transthyretin [1]) | Kd (Transthyretin [2]) | Activity [3] | Activity [4] | Activity (Transthyretin [5]) | Activity (Transthyretin [6]) |
| --- | --- | --- | --- | --- | --- | --- |
| O=C(O)c1cccc(/C=C/c2ccc(B(O)O)cc2Cl)c1 | 16% | 450 nM | 10% | 32% | 4% |  |
| O=C(O)c1cccc(/C=C/c2ccc(O)cc2)c1 | 75% | 1800 nM | 120% | 112% | 77% |  |
| OB(O)c1ccc(/C=C/c2cc(O)cc(O)c2)c(Cl)c1 | 19% | 440 nM | 12% | 36% | 4% |  |
| Oc1ccc(/C=C/c2ccc(O)cc2Cl)c(Cl)c1 | 30% | 820 nM | 27% | 62% | 12% |  |
| Oc1ccc(/C=C/c2cc(O)cc(O)c2)cc1 [RESVERATROL] | 28% | 470 nM |  |  | 9% |  |
| O=C(O)c1ccc2nc(-c3cc(Cl)cc(Cl)c3)oc2c1 | 22% |  | 8% | 5% | 0% |  |
| Oc1cc(O)cc(/C=C/c2ccc(O)cc2Cl)c1 | 22% | 730 nM | 14% | 44% | 7% |  |

Now from value to compound:

| Activity (Transthyretin [1]) | Kd (Transthyretin [2]) | Activity [3] | Activity [4] | Activity (Transthyretin [5]) | Activity (Transthyretin [6]) | Structure (SMILES) |
| --- | --- | --- | --- | --- | --- | --- |
| 21% | 470 nM | 23% | 48% | 9% |  | OB(O)c1ccc(/C=C/c2cc(O)cc(O)c2)cc1 |
| 26% |  | 16% | 54% | 10% |  | OB(O)c1cccc(/C=C/c2ccc(B(O)O)cc2Cl)c1 |
| 20% | 470 nM | 8% | 32% | 3% | Active | OB(O)c1ccc(/C=C/c2ccc(B(O)O)cc2Cl)c(Cl)c1 |
| 21% | 470 nM | 9% | 41% | 3% |  | O=C(O)c1cccc(/C=C/c2ccc(O)cc2Cl)c1 |
| 21% | 990 nM | 28% | 48% | 11% |  | O=C(O)c1cccc(/C=C/c2ccc(B(O)O)cc2)c1 |
